We go through one compound from ChEMBL document CHEMBL5356993, “Novel pyrazolo[3,4-d]pyrimidine derivatives: design, synthesis, anticancer evaluation, VEGFR-2 inhibition, and antiangiogenic activity” (RSC Med Chem, 2023).

SMILES strings stand for the structures. Some results are limits rather than exact numbers.

In the first assay the test system is NCI/ADR-RES. Put plainly: Antiproliferative activity against human NCI-ADR-RES cells assessed as cell growth inhibition at 10 uM incubated for 48 hrs by SRB assay relative to control. The class given is functional. To be noted: read-out: GI. (Sulforhodamine B stains cellular protein and so reports cell mass.)
Turning to `Cc1nc2c(cnn2-c2ccccc2)c(=O)n1-c1ccc(/N=C2\C(=O)Nc3ccccc32)cc1`, the inhibition of growth at 10 µM is below 15%.

For a further assay, the system named is SK-OV-3. Put plainly: Antiproliferative activity against human SK-OV-3 cells assessed as cell growth inhibition at 10 uM incubated for 48 hrs by SRB assay relative to control. As to conditions: read-out: GI. In kind it is functional. The method, boiled down:
(§1)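 Cells plated in 96-well plates at […] cells/well and preincubated 24 h at 37 °C, 5% CO2. Time-zero plates were TCA-fixed. Compound was diluted in medium with 50 µg/mL gentamicin and cells exposed for 48 h. Adherent cells fixed with 10% final TCA; suspension cells with 16% final TCA. Plates stained with 0.4% SRB in 1% acetic acid, dye solubilized in 10 mM Trizma, absorbance read at 515 nm. Percent growth calculated against time-zero and control.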
Take `Cc1nc2c(cnn2-c2ccccc2)c(=O)n1-c1ccc(/N=C2\C(=O)Nc3ccccc32)cc1`: the inhibition of growth at 10 µM was found to be 19.6%.

A further assay deals with ACHN. Nature of the assay: Antiproliferative activity against human ACHN cells assessed as cell growth inhibition at 10 uM incubated for 48 hrs by SRB assay relative to control. The class given is functional. As to conditions: read-out: GI.
Regarding `Cc1nc2c(cnn2-c2ccccc2)c(=O)n1-c1ccc(/N=C2\C(=O)Nc3ccccc32)cc1`, the inhibition of growth at 10 µM stood at 27.7%.

The test system of a further assay is CAKI-1. Nature of the assay: Antiproliferative activity against human CAKI-1 cells assessed as cell growth inhibition at 10 uM incubated for 48 hrs by SRB assay relative to control. To be noted: read-out: GI. In kind it is functional.
For the compound `Cc1nc2c(cnn2-c2ccccc2)c(=O)n1-c1ccc(/N=C2\C(=O)Nc3ccccc32)cc1`, the inhibition of growth at 10 µM came out at 31.7%.

In another assay the test system is RXF 393. Nature of the assay: Antiproliferative activity against human RXF 393 cells assessed as cell growth inhibition at 10 uM incubated for 48 hrs by SRB assay relative to control. As to conditions: read-out: GI. The class given is functional. The method, boiled down:
as §1
For `Cc1nc2c(cnn2-c2ccccc2)c(=O)n1-c1ccc(/N=C2\C(=O)Nc3ccccc32)cc1`, the inhibition of growth at 10 µM turned out to be 29%.

A further assay concerns SN12C. Nature of the assay: Antiproliferative activity against human SN12C cells assessed as cell growth inhibition at 10 uM incubated for 48 hrs by SRB assay relative to control. The class given is functional. To be noted: read-out: GI.
For `Cc1nc2c(cnn2-c2ccccc2)c(=O)n1-c1ccc(/N=C2\C(=O)Nc3ccccc32)cc1`, the inhibition of growth at 10 µM was determined as 37.3%.

The test system of another assay is PC-3. Put plainly: Antiproliferative activity against human PC-3 cells assessed as cell growth inhibition at 10 uM incubated for 48 hrs by SRB assay relative to control. The class given is functional. As to conditions: read-out: GI.
Take `Cc1nc2c(cnn2-c2ccccc2)c(=O)n1-c1ccc(/N=C2\C(=O)Nc3ccccc32)cc1`: the inhibition of growth at 10 µM was found to be 24%.

A further assay concerns DU-145. Put plainly: Antiproliferative activity against human DU-145 cells assessed as cell growth inhibition at 10 uM incubated for 48 hrs by SRB assay relative to control. As to conditions: read-out: GI. The class given is functional.
Consider `Cc1nc2c(cnn2-c2ccccc2)c(=O)n1-c1ccc(/N=C2\C(=O)Nc3ccccc32)cc1`, for which the inhibition of growth at 10 µM was below 15%.

The next assay deals with MCF7. Put plainly: Antiproliferative activity against human MCF7 cells assessed as cell growth inhibition at 10 uM incubated for 48 hrs by SRB assay relative to control. To be noted: read-out: GI. In kind it is functional.
Consider `Cc1nc2c(cnn2-c2ccccc2)c(=O)n1-c1ccc(/N=C2\C(=O)Nc3ccccc32)cc1`, for which the inhibition of growth at 10 µM is 33.7%.

For the next assay, the system named is Hs-578T. Nature of the assay: Antiproliferative activity against human Hs-578T cells assessed as cell growth inhibition at 10 uM incubated for 48 hrs by SRB assay relative to control. In kind it is functional. As to conditions: read-out: GI. The method, boiled down:
as §1
On to `Cc1nc2c(cnn2-c2ccccc2)c(=O)n1-c1ccc(/N=C2\C(=O)Nc3ccccc32)cc1`, for which the inhibition of growth at 10 µM came to 17.6%.

Another assay deals with BT-549. Nature of the assay: Antiproliferative activity against human BT-549 cells assessed as cell growth inhibition at 10 uM incubated for 48 hrs by SRB assay relative to control. The class given is functional. As to conditions: read-out: GI.
As for `Cc1nc2c(cnn2-c2ccccc2)c(=O)n1-c1ccc(/N=C2\C(=O)Nc3ccccc32)cc1`, the inhibition of growth at 10 µM worked out at 22.1%.

The test system of a further assay is MDA-MB-468. Nature of the assay: Antiproliferative activity against human MDA-MB-468 cells assessed as cell growth inhibition at 10 uM incubated for 48 hrs by SRB assay relative to control. In kind it is functional. As to conditions: read-out: GI.
`Cc1nc2c(cnn2-c2ccccc2)c(=O)n1-c1ccc(/N=C2\C(=O)Nc3ccccc32)cc1`: the inhibition of growth at 10 µM amounted to 51.4%.

The next assay deals with NCI-H226. Put plainly: Antiproliferative activity against human NCI-H226 cells assessed as cell growth inhibition at 10 uM incubated for 48 hrs by SRB assay relative to control. In kind it is functional. To be noted: read-out: GI. The method, boiled down: as §1
Turning to `Cc1nc2c(cnn2-c2ccccc2)c(=O)n1-c1ccc(/N=C2\C(=O)Nc3ccccc32)cc1`, the inhibition of growth at 10 µM came to 24.7%.

The next assay has as its system HOP-92. Put plainly: Antiproliferative activity against human HOP-92 cells assessed as cell growth inhibition at 10 uM incubated for 48 hrs by SRB assay relative to control. The class given is functional. To be noted: read-out: GI. The method, boiled down: as §1
Regarding `Cc1nc2c(cnn2-c2ccccc2)c(=O)n1-c1ccc(/N=C2\C(=O)Nc3ccccc32)cc1`, the inhibition of growth at 10 µM came to 17.6%.

The subject of another assay is A549. Put plainly: Antiproliferative activity against human A549 cells assessed as cell growth inhibition at 10 uM incubated for 48 hrs by SRB assay relative to control. To be noted: read-out: GI. In kind it is functional.
As to `Cc1nc2c(cnn2-c2ccccc2)c(=O)n1-c1ccc(/N=C2\C(=O)Nc3ccccc32)cc1`, the inhibition of growth at 10 µM is below 15%.

The next assay has as its system RPMI-8226. Nature of the assay: Antiproliferative activity against human RPMI-8226 cells assessed as cell growth inhibition at 10 uM incubated for 48 hrs by SRB assay relative to control. The class given is functional. To be noted: read-out: GI.
As to `Cc1nc2c(cnn2-c2ccccc2)c(=O)n1-c1ccc(/N=C2\C(=O)Nc3ccccc32)cc1`, the inhibition of growth at 10 µM is 36.5%.

The test system of the next assay is MOLT-4. Put plainly: Antiproliferative activity against human MOLT-4 cells assessed as cell growth inhibition at 10 uM incubated for 48 hrs by SRB assay relative to control. In kind it is functional. As to conditions: read-out: GI.
Regarding `Cc1nc2c(cnn2-c2ccccc2)c(=O)n1-c1ccc(/N=C2\C(=O)Nc3ccccc32)cc1`, the inhibition of growth at 10 µM is 34.1%.
